# Measured values from ChEMBL document CHEMBL1140069, “In vitro antifungal activity of polyfunctionalized 2-(hetero)arylquinolines prepared through imino Diels-Alder reactions” (2008).
# Tests used:
# Assay type in all cases: functional
# [1] = test system: Nannizzia gypsea; test: Antifungal activity against Microsporum gypseum C115 after 48 hrs by broth microdilution technique
# How it was run: (§1)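 CLSI broth microdilution: M-27 A2 for yeasts and M-38 A for filamentous fungi. Medium is RPMI-1640 buffered to pH 7.0 with MOPS. Compound is diluted twofold from 250 to 0.98, final DMSO ≤2%. Inoculum is 1–5 × 10³ CFU/mL. Plates are incubated at 35 °C in a moist, dark chamber and read visually at 48 h. MIC100 is the lowest concentration giving total growth inhibition versus drug-free control.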
# [2] = test system: Trichophyton mentagrophytes; test: Antifungal activity against Trichophyton mentagrophytes C943 isolate; settings: read-out: MIC100
# [3] = test system: Trichophyton mentagrophytes; test: Antifungal activity against Trichophyton mentagrophytes C364 isolate; settings: read-out: MIC100
# [4] = test system: Trichophyton mentagrophytes; test: Antifungal activity against Trichophyton mentagrophytes C539 isolate; settings: read-out: MIC100
# [5] = test system: Trichophyton rubrum; test: Antifungal activity against Trichophyton rubrum C110 after 48 hrs by broth microdilution technique; how it was run: as §1
# [6] = test system: Trichophyton rubrum; test: Antifungal activity against Trichophyton rubrum C133 isolate; settings: read-out: MIC100
# [7] = test system: Trichophyton rubrum; test: Antifungal activity against Trichophyton rubrum C136 isolate; settings: read-out: MIC100
# [8] = test system: Trichophyton rubrum; test: Antifungal activity against Trichophyton rubrum C137 isolate; settings: read-out: MIC100
# [9] = test system: Trichophyton rubrum; test: Antifungal activity against Trichophyton rubrum C135 isolate; settings: read-out: MIC100
# [10] = test system: Trichophyton mentagrophytes; test: Antifungal activity against Trichophyton mentagrophytes C132 isolate; settings: read-out: MIC100
# [11] = test system: Trichophyton mentagrophytes; test: Antifungal activity against Trichophyton mentagrophytes C131 isolate; settings: read-out: MIC100
# [12] = test system: Trichophyton mentagrophytes; test: Antifungal activity against Trichophyton mentagrophytes ATCC 9972 after 48 hrs by broth microdilution technique; settings: ATCC 9972, 48 h; how it was run: as §1
# [13] = test system: Cryptococcus neoformans; test: Antimicrobial activity against Cryptococcus neoformans IM 972751 isolate at 6.25 ug/ml after 48 hrs
# How it was run: (§2)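 Clinical Cryptococcus isolates kept on Sabouraud-dextrose agar slopes; inoculum 1–5 × 10³ CFU/mL. Quinoline DMSO stocks were diluted in RPMI-1640 to final 100–6.25 µg/mL, with DMSO ≤2%. An equal volume of inoculum was added (200 µL per well). Run in triplicate.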
# [14] = test system: Aspergillus niger; test: Antifungal activity against Aspergillus niger ATCC 9029 after 48 hrs by broth microdilution technique; settings: ATCC 9029, 48 h; how it was run: as §1
# [15] = test system: Candida albicans; test: Antimicrobial activity against Candida albicans C129 isolate at 6.25 ug/ml after 24 hrs
# How it was run: (§3)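 Growth-inhibition microplate test. Strains are grown on Sabouraud-chloramphenicol agar for 48 h at 30 °C, and inoculum is added to RPMI-1640 containing compound at a final 100–6.25, with DMSO ≤2%. Each strain has a growth control (same DMSO, no compound) and a sterility control.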
# [16] = test system: Cryptococcus neoformans; test: Antimicrobial activity against Cryptococcus neoformans IM 983040 isolate at 6.25 ug/ml after 48 hrs; how it was run: as §2
# [17] = test system: Cryptococcus neoformans; test: Antimicrobial activity against Cryptococcus neoformans IM 00319 isolate at 6.25 ug/ml after 48 hrs
# How it was run: (§4)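 Percent growth inhibition in 96-well microplates. Compound stocks in DMSO (≤2%) were diluted in RPMI-1640 to final 100–6.25 µg/mL, and 100 µL inoculum was added (final 200 µL). Controls were a growth well (inoculum with matching DMSO, no compound) and a sterility well (no inoculum). Inhibition was calculated against growth and sterility wells.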
# [18] = test system: Cryptococcus neoformans; test: Antimicrobial activity against Cryptococcus neoformans IM 042074 isolate at 6.25 ug/ml after 48 hrs; how it was run: as §4
# [19] = test system: Cryptococcus neoformans; test: Antifungal activity against Cryptococcus neoformans ATCC 32264 after 48 hrs by broth microdilution technique; settings: ATCC 32264, 48 h; how it was run: as §1
# [20] = test system: Candida albicans; test: Antimicrobial activity against Candida albicans C130 isolate at 6.25 ug/ml after 24 hrs; how it was run: as §3
# [21] = test system: Candida albicans; test: Antimicrobial activity against Candida albicans ATCC 10231 at 6.25 ug/ml after 24 hrs; settings: ATCC 10231, 24 h; how it was run: as §3
# [22] = test system: Candida albicans; test: Antimicrobial activity against Candida albicans C128 isolate at 6.25 ug/ml after 24 hrs; how it was run: as §3
# [23] = test system: Pichia kudriavzevii; test: Antimicrobial activity against Candida krusei C117 isolate at 6.25 ug/ml after 24 hrs; how it was run: as §4
# [24] = test system: Candida albicans; test: Antimicrobial activity against Candida albicans C127 isolate at 6.25 ug/ml after 24 hrs; settings: C127, 24 h; how it was run: as §3
# [25] = test system: Candida parapsilosis; test: Antimicrobial activity against Candida parapsilosis C124 isolate at 6.25 ug/ml after 24 hrs; settings: Lodderomyces parapsilosis; how it was run: as §4
# [26] = test system: Aspergillus flavus; test: Antifungal activity against Aspergillus flavus ATCC 9170 after 48 hrs by broth microdilution technique; settings: ATCC 9170, 48 h; how it was run: as §1
# [27] = test system: Cryptococcus neoformans; test: Antimicrobial activity against Cryptococcus neoformans IM 031706 isolate at 6.25 ug/ml after 48 hrs; how it was run: as §4
# [28] = test system: Cryptococcus neoformans; test: Antimicrobial activity against Cryptococcus neoformans IM 052470 isolate at 6.25 ug/ml after 48 hrs; how it was run: as §4
# [29] = test system: Aspergillus fumigatus; test: Antifungal activity against Aspergillus fumigatus ATTC 26934 after 48 hrs by broth microdilution technique; how it was run: as §1
# [30] = test system: Cryptococcus neoformans; test: Antimicrobial activity against Cryptococcus neoformans IM 031631 isolate at 6.25 ug/ml after 48 hrs; how it was run: as §4
# [31] = test system: Candida albicans; test: Antifungal activity against Candida albicans ATCC 10231 after 48 hrs by broth microdilution technique; settings: ATCC 10231, 48 h; how it was run: as §1
# [32] = test system: Cryptococcus neoformans; test: Antimicrobial activity against Cryptococcus neoformans IM 983036 isolate at 6.25 ug/ml after 48 hrs; how it was run: as §2
# [33] = test system: Cryptococcus neoformans; test: Antimicrobial activity against Cryptococcus neoformans IM 961951 isolate at 6.25 ug/ml after 48 hrs; how it was run: as §2
# [34] = test system: Candida tropicalis; test: Antimicrobial activity against Candida tropicalis C131 isolate at 6.25 ug/ml after 24 hrs; how it was run: as §4
# [35] = test system: Nakaseomyces glabratus; test: Antimicrobial activity against Candida glabrata C115 isolate at 6.25 ug/ml after 24 hrs; how it was run: as §4
# [36] = test system: Cryptococcus neoformans; test: Antimicrobial activity against Cryptococcus neoformans ATCC 32264 at 6.25 ug/ml after 48 hrs; settings: ATCC 32264, 48 h; how it was run: as §4
# [37] = test system: Saccharomyces cerevisiae; test: Antifungal activity against Saccharomyces cerevisiae ATCC 9763 after 48 hrs by broth microdilution technique; settings: ATCC 9763, 48 h; how it was run: as §1
# [38] = test system: Candida albicans; test: Antimicrobial activity against Candida albicans C126 isolate at 6.25 ug/ml after 24 hrs; how it was run: as §3
# [39] = test system: Cryptococcus neoformans; test: Antimicrobial activity against Cryptococcus neoformans IM 972724 isolate at 6.25 ug/ml after 48 hrs; how it was run: as §2
SMILES,MIC [1],MIC [2],MIC [3],MIC [4],MIC ([5]; read-out: MIC100),MIC [6],MIC [7],MIC [8],MIC [9],MIC [10],MIC [11],MIC [12],MIC ([5]; read-out: MIC),inhibition at 6.25 µg/mL [13],MIC [14],MIC [19],MIC [26],MIC [29],MIC [31],MIC [37],also measured
C[C@@H]1[C@H](O)[C@@H](C)/C=C/C=C/C=C/C=C/C=C/C=C/C=C/[C@H](O[C@@H]2O[C@H](C)[C@@H](O)[C@H](N)[C@@H]2O)C[C@@H]2O[C@](O)(C[C@@H](O)C[C@@H](O)[C@H](O)CC[C@@H](O)C[C@@H](O)CC(=O)O[C@H]1C)C[C@H](O)[C@H]2C(=O)O [AMPHOTERICIN B],,,,,,,,,,,,,,100%,0.5 µg/mL,0.25 µg/mL,0.5 µg/mL,0.5 µg/mL,1 µg/mL,0.5 µg/mL,inhibition at 6.25 µg/mL [15]: 100%; inhibition at 6.25 µg/mL [16]: 100%; inhibition at 6.25 µg/mL [17]: 100%; inhibition at 6.25 µg/mL [18]: 100%; inhibition at 6.25 µg/mL [20]: 100%; inhibition at 6.25 µg/mL [21]: 100%; inhibition at 6.25 µg/mL [22]: 100%; inhibition at 6.25 µg/mL [23]: 100%; inhibition at 6.25 µg/mL [24]: 100%; inhibition at 6.25 µg/mL [25]: 100%; inhibition at 6.25 µg/mL [27]: 100%; inhibition at 6.25 µg/mL [28]: 100%; inhibition at 6.25 µg/mL [30]: 100%; inhibition at 6.25 µg/mL [32]: 100%; inhibition at 6.25 µg/mL [33]: 100%; inhibition at 6.25 µg/mL [34]: 100%; inhibition at 6.25 µg/mL [35]: 100%; inhibition at 6.25 µg/mL [36]: 100%; inhibition at 6.25 µg/mL [38]: 100%; inhibition at 6.25 µg/mL [39]: 100%
CC(=O)N1CCN(c2ccc(OCC3COC(Cn4ccnc4)(c4ccc(Cl)cc4Cl)O3)cc2)CC1 (configuration not stated) [KETOCONAZOLE],0.05 µg/mL,,,,,,,,,,,0.025 µg/mL,0.025 µg/mL,100%,0.25 µg/mL,0.25 µg/mL,0.5 µg/mL,0.125 µg/mL,0.5 µg/mL,0.5 µg/mL,inhibition at 6.25 µg/mL [15]: 100%; inhibition at 6.25 µg/mL [16]: 100%; inhibition at 6.25 µg/mL [17]: 100%; inhibition at 6.25 µg/mL [18]: 100%; inhibition at 6.25 µg/mL [20]: 100%; inhibition at 6.25 µg/mL [21]: 100%; inhibition at 6.25 µg/mL [22]: 100%; inhibition at 6.25 µg/mL [23]: 100%; inhibition at 6.25 µg/mL [24]: 100%; inhibition at 6.25 µg/mL [25]: 100%; inhibition at 6.25 µg/mL [27]: 100%; inhibition at 6.25 µg/mL [28]: 100%; inhibition at 6.25 µg/mL [30]: 100%; inhibition at 6.25 µg/mL [32]: 100%; inhibition at 6.25 µg/mL [33]: 100%; inhibition at 6.25 µg/mL [34]: 100%; inhibition at 6.25 µg/mL [35]: 100%; inhibition at 6.25 µg/mL [36]: 100%; inhibition at 6.25 µg/mL [38]: 100%; inhibition at 6.25 µg/mL [39]: 100%

# The next lines start with results.
MIC [1],MIC [2],MIC [3],MIC [4],MIC ([5]; read-out: MIC100),MIC [6],MIC [7],MIC [8],MIC [9],MIC [10],MIC [11],MIC [12],MIC ([5]; read-out: MIC),SMILES,inhibition at 6.25 µg/mL [13],MIC [14],MIC [19],MIC [26],MIC [29],MIC [31],MIC [37],also measured
0.04 µg/mL,0.006 µg/mL,0.006 µg/mL,0.006 µg/mL,0.01 µg/mL,0.006 µg/mL,0.006 µg/mL,0.012 µg/mL,0.006 µg/mL,0.006 µg/mL,0.006 µg/mL,0.04 µg/mL,,CN(C/C=C/C#CC(C)(C)C)Cc1cccc2ccccc12 [TERBINAFINE],,,,,,,,
12.5 µg/mL,7.8 µg/mL,7.8 µg/mL,7.8 µg/mL,7.8 µg/mL,15.6 µg/mL,7.8 µg/mL,7.8 µg/mL,7.8 µg/mL,7.8 µg/mL,31.2 µg/mL,12.5 µg/mL,12.5 µg/mL,Cc1cc(-c2ccncc2)nc2c(C)cccc12,,> 250 µg/mL,> 250 µg/mL,> 250 µg/mL,> 250 µg/mL,> 250 µg/mL,> 250 µg/mL,
12.5 µg/mL,7.8 µg/mL,7.8 µg/mL,7.8 µg/mL,7.8 µg/mL,15.6 µg/mL,7.8 µg/mL,7.8 µg/mL,7.8 µg/mL,7.8 µg/mL,15.6 µg/mL,12.5 µg/mL,12.5 µg/mL,Cc1cc(-c2ccncc2)nc2c(C(C)C)cccc12,,> 250 µg/mL,> 250 µg/mL,> 250 µg/mL,> 250 µg/mL,> 250 µg/mL,> 250 µg/mL,
